According to PMC4167792 (Analytical biochemistry, 2013):
Several values for one entry are separate records, joined by “and”; a condition that tells them apart may be missing. Identical values can stand only once. One block for each molecule: values may come before it.

Legend:
SIRT6 = assay: Histone deacetylation assay by mass spectrometry on SIRT6-coated magnetic beads; format: biochemical, chicken; conditions: 10 μM of each compound, H3K9Ac peptide, 0.2 mM NAD+, 4 h at 37°C
How it was run: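 SIRT6 was coupled by its C-terminus to amine-terminated magnetic beads (1 μm). Beads were incubated in 50 μL of 50 mM Tris-HCl pH 8.0, 150 mM NaCl, 1 mM DTT with 5 μg of H3K9Ac peptide (residues 1–21). p-Aminohippuric acid was added as internal standard. The supernatant, taken after magnetic separation, was run on C18 LC-ESI-MS, positive-ion SIM at m/z 922.4 (acetylated) and 908.4 (deacetylated).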

SIRT6 protein = SIRT6 protein (Gallus gallus, UniProt A0A8V1A309); assay: Frontal affinity chromatography on the SIRT6-OT column; format: binding, chicken; conditions: for Kd: SIRT6-OT column, ammonium acetate 10 mM pH 7.4:methanol 90:10, 0.2 mM NAD+, non-linear regression
[1] = test system: quercetin binding site of SIRT6; assay: Frontal displacement chromatography of quercetin on the SIRT6-OT column; parameters: species or system chicken; conditions: 10 μM polyphenol in mobile phase in the presence of 5 μM quercetin
How it was run: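 Full-length chicken SIRT6, expressed in E. coli as a GST fusion, thrombin-cleaved and purified by size exclusion. Coupled inside an open tubular capillary (30 cm × 100 μm i.d.) with EDC/Sulfo-NHS in 100 mM MES pH 5.5, 18 h at 4°C. Frontal runs at room temperature, 0.05 mL min^-1, in 10 mM ammonium acetate pH 7.4:methanol (90:10) with 0.2 mM NAD⁺. ESI-MS detection; retention-volume shift recorded.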

Structure (SMILES): O=c1cc(-c2ccc(O)cc2)oc2cc(O)cc(O)c12 [Apigenin]
% inhibition of deacetylation relative to control (SIRT6): 39.0 ± 5.9%
Kd (SIRT6 protein): 1.9 µM and 1.92 µM

Kd (SIRT6 protein): 3.88 ± 0.57 µM
Structure (SMILES): O=c1c(O)c(-c2ccc(O)cc2)oc2cc(O)cc(O)c12 [Kaempferol]
% inhibition of deacetylation relative to control (SIRT6): 48.6 ± 6.0%

Structure (SMILES): O=c1cc(-c2ccc(O)c(O)c2)oc2cc(O)cc(O)c12 [Luteolin]
% inhibition of deacetylation relative to control (SIRT6): 53.7 ± 17.7%
Kd (SIRT6 protein): 1.78 ± 0.64 µM
displacement of quercetin (change in retention) [1]: 38.1 min

Structure (SMILES): O=C1C[C@@H](c2ccc(O)cc2)Oc2cc(O)cc(O)c21 [Naringenin]
% inhibition of deacetylation relative to control (SIRT6): 31.0 ± 5.3%
Kd (SIRT6 protein): 6.6 µM and 6.62 µM
fold decrease in affinity for the SIRT6 protein (SIRT6 protein; naringenin vs apigenin (saturation of the C ring double bond)): 3 fold

Structure (SMILES): O=c1c(O)c(-c2ccc(O)c(O)c2)oc2cc(O)cc(O)c12 [Quercetin]
% inhibition of deacetylation relative to control (SIRT6): 46.6 ± 2.3%
breakthrough volume (SIRT6 protein; 2 μM quercetin on SIRT6-OT column): 5.25 mL
midpoint of the breakthrough curve (SIRT6 protein; 2 μM quercetin on SIRT6-OT column, 0.05 mL/min): 105 min
Kd (SIRT6 protein): 4.09 ± 2.26 µM

Structure (SMILES): O=c1cc(-c2ccc(O)cc2)oc2c([C@@H]3O[C@H](CO)[C@@H](O)[C@H](O)[C@H]3O)c(O)cc(O)c12 [Vitexin]
% inhibition of deacetylation relative to control (SIRT6): 24.9 ± 0.9%
Kd (SIRT6 protein): 15.3 µM
displacement of quercetin (change in retention) [1]: 16.5 min

displacement of quercetin (change in retention) [1]: 2.5 min
Structure (SMILES): O=c1c(-c2ccc(O)cc2)coc2cc(O)cc(O)c12 [genistein, Genistein]
